Data set [1] is described as follows: Inhibition of ATP synthase in Mycobacterium smegmatis inverted membrane vesicles using NADH as substrate incubated for 60 mins by luciferin-luciferase reaction based bioluminescence assay. On the set-up: species or system Mycolicibacterium smegmatis. The procedure, abridged:
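ATP made by oxidative phosphorylation in M. smegmatis inverted membrane vesicles (IMVs), driven by NADH with ADP and Pi as ATP synthase substrates. ATP was read by luminescence. IC50 was taken from dose-response testing.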

Data set [2] concerns Mycobacterium tuberculosis. In words: Antimycobacterial activity against Mycobacterium tuberculosis H37Rv by turbidometric method. It is filed as functional. Summed up:
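MIC taken as the minimum concentration inhibiting M. tuberculosis growth by 80%.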

In data set [3] the test system is Mycolicibacterium smegmatis. In words: Inhibition of cytochrome c oxidase in Mycobacterium smegmatis inverted membrane vesicles lacking cytochrome-bd complex assessed as reduction of oxygen consumption treated between 250 to 450 secs post NADH addition.
In data set [4] the test system is Mycolicibacterium smegmatis. In words: Inhibition of oxygen consumption in Mycobacterium smegmatis inverted membrane vesicles lacking cytochrome bc1 complex treated between 250 to 450 secs post NADH addition. It counts as functional.
In data set [5] the test system is Mycolicibacterium smegmatis. In words: Selectivity ratio of IC50 for NDH2 in Mycobacterium smegmatis inverted membrane vesicles using NADH as substrate to IC50 for SDH in Mycobacterium smegmatis inverted membrane vesicles using succinate as substrate.
Data set [6] concerns Mycolicibacterium smegmatis. In words: Selectivity ratio of IC50 for NADH dependent ATP synthesis in Mycobacterium smegmatis inverted membrane vesicles lacking cytochrome-bc1 complex to IC50 for cytochrome c oxidase in Mycobacterium smegmatis inverted membrane vesicles assessed as decrease in NADH dependent ATP synthesis.
The nature of data set [7]: Selectivity index, ratio of IC50 for human THP1 cells to MIC for Mycobacterium tuberculosis H37Rv. It counts as toxicity. Particulars: read-out: Selectivity Index. Summed up: (§1)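 Cytotoxicity index is MMIC divided by M. tuberculosis MIC. MMIC is the minimum concentration inhibiting A549 or THP1 proliferation by 50%. MIC is the concentration giving 80% growth inhibition.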

Data set [8] in a line: Selectivity index, ratio of IC50 for human A549 cells to MIC for Mycobacterium tuberculosis H37Rv. It counts as toxicity. The settings on record: read-out: Selectivity Index. The procedure, abridged: as §1
Data set [9] in a line: Lipophilicity, log D of compound. It is filed as physicochemical. Particulars: octanol/water.
For data set [10], the system named is Mycobacterium tuberculosis. In words: Bactericidal activity against Mycobacterium tuberculosis H37Rv. It is filed as functional.
For data set [11], the system named is Plasma. In words: Drug uptake in BALB/c mouse plasma at 100 mg/kg, po in presence of pan CYP inhibitor ABT by LC-MS/MS method. It is filed as ADME, organism-based. The settings on record: in vivo.
The subject of data set [12] is Mycobacterium tuberculosis. In words: Antimycobacterial activity against Mycobacterium tuberculosis H37Rv infected in BALB/c mouse assessed as bacterial growth inhibition at 100 to 200 mg/kg, po qd administered […] for 2 weeks. It is filed as functional, organism-based.
The test system of data set [13] is Plasma. Put plainly: Ratio of free plasma concentration in BALB/c mouse infected with Mycobacterium tuberculosis H37Rv in absence of pan CYP inhibitor ABT to presence of pan CYP inhibitor ABT. It is filed as ADME.
A further data set has as its system Mus musculus. Put plainly: Time required for free plasma concentration to maintain above in vitro MIC for Mycobacterium tuberculosis H37Rv in BALB/c mouse infected with Mycobacterium tuberculosis H37Rv at 100 mg/kg, po in presence of pan CYP inhibitor ABT.

≈ marks a conversion by molar mass, not a printed value. Calls of active or inactive are those of the source.

One may read the IC50 as the concentration that inhibits the measured activity by half. As a reminder, the MIC80 is an inhibitory concentration at the 80% level, which refers to growth in some studies and to a panel of isolates in others. In [1], `O=c1c(NCc2ccccn2)c(-c2ccc(C(F)(F)F)cc2)c1=O` returned an IC50 of 300 nM. Besides, the MIC80 in [2] is 6.2 µM (≈ 2.06 µg/mL).

Regarding `Fc1ccc(OCCOc2c(-c3ccccc3)nc3ccccn23)cc1`, in data set [1], the concentration for half-maximal inhibition (IC50) stood at 80 nM. The MIC80 in data set [2] is under 0.8 µM.

As for `CC(Nc1c(-c2ccc(N3CCOCC3)cc2)c(=O)c1=O)c1ccccn1` (configuration not stated), the IC50 in data set [1] was over 25000 nM. This molecule displayed an MIC80 in data set [2] of over 100 µM.

For the molecule `COCCCOc1c(-c2ccccc2)nc2ccccn12`, the concentration for half-maximal inhibition (IC50) in data set [1] was 18900 nM. Also, the MIC80 in data set [2] is over 15 µM.

`Cc1ccc2nc(-c3ccc(F)cc3)c(OCCCNS(=O)(=O)c3ccc(F)cc3)n2c1`: half-maximal inhibition in data set [1] (IC50) required 700 nM. This molecule also showed an MIC80 in data set [2] of 1.6 µM (≈ 0.732 µg/mL).

Take `Cc1ccc2nc(-c3ccc(F)cc3)c(OCCNCc3ccc(C)c(F)c3)n2c1`: half-maximal inhibition in data set [1] (IC50) was put at 70 nM. The MIC80 in [2] came to 0.6 µM (≈ 0.244 µg/mL).

As for `Cc1ccc2nc(-c3ccccc3)c(OCCCN3CCN(C)CC3)n2c1`, in [1], the 50% inhibitory concentration (IC50) turned out to be 6400 nM. In [2], the MIC80 is over 200 µM.

`O=c1c(NCc2cnccn2)c(-c2ccc(N3CCOCC3)cc2)c1=O` showed a 50% inhibitory concentration (IC50) in [1] of 770 nM. Besides, the MIC80 in data set [2] is 3.12 to 12.5 µM (≈ 1.09 to 4.38 µg/mL).

For the molecule `Cc1ccc2nc(-c3ccc(F)cc3)c(OCCCOc3cncc(F)c3)n2c1`, the midpoint of inhibition in data set [1], the IC50, lay at 60 nM. Also, in [2], the MIC80 was under 0.6 µM.

For `Cc1ccc2nc(-c3ccc(F)cc3)c(OCCCNc3cnc(C)c(Br)c3)n2c1`, half-maximal inhibition in data set [1] (IC50) required 210 nM. The MIC80 in data set [2] stood at 0.8 µM (≈ 0.375 µg/mL).

In [1], `Cc1cnc(CNc2c(-c3ccc(C(F)(F)F)cc3)c(=O)c2=O)cn1` showed an IC50 of 8400 nM. For the same molecule, the MIC80 in data set [2] was 50 µM (≈ 17.4 µg/mL).

`Cc1ccc2nc(-c3ccc(F)cc3)c(OCCCN3CCN(c4ccccc4)CC3)n2c1`: in data set [1], the half-inhibitory concentration (IC50) was 50 nM. In data set [2], the MIC80 is under 0.8 µM.

Molecule `O=c1c(NCc2ccccc2)c(-c2ccc(N3CCOCC3)cc2)c1=O` displayed a half-maximal inhibitory concentration (IC50) in data set [1] of over 100000 nM. In [2], the MIC80 is over 100 µM.

`O=c1c(NCc2ccc(-c3ccccc3)cn2)c(-c2ccc(N3CCOCC3)cc2)c1=O` showed an IC50 in data set [1] of 9500 nM. The MIC80 in [2] was over 100 µM.

With `CO[C@H]1/C=C/O[C@@]2(C)Oc3c(C)c(O)c4c(O)c(c(/C=N/N5CCN(C)CC5)c(O)c4c3C2=O)NC(=O)/C(C)=C\C=C\[C@H](C)[C@H](O)[C@@H](C)[C@@H](O)[C@@H](C)[C@H](OC(C)=O)[C@@H]1C` [RIFAMPIN], the MIC80 in [2] is 0.004 µM (≈ 0.00329 µg/mL).

As to `Cc1ccc2nc(-c3ccccc3)c(OCCCOc3ccccc3)n2c1`, in data set [1], the midpoint of inhibition, the IC50, lay at 30 nM. In data set [2], the MIC80 is under 0.5 µM. Moreover, the inhibition entry in data set [3] is “Active”. Also, the inhibition result in data set [4] is “inactive”.

Turning to `Cc1ccc2nc(-c3ccc(F)cc3)c(OCCOc3ccc(F)cc3)n2c1`, in data set [1], the IC50 was determined as 20 nM. Further, the MIC80 in data set [2] amounted to 3.1 µM (≈ 1.18 µg/mL). For the same molecule, the inhibition entry in data set [3] is “Active”. For the same molecule, the inhibition result in data set [4] was “inactive”.

In data set [1], `Cc1ccc2nc(-c3ccccc3)c(OCCOc3ccc(F)cc3)n2c1` gave an IC50 of 50 nM. Also, the MIC80 in [2] was under 1 µM. The inhibition entry in data set [3] is “Active”. Further, the inhibition result in [4] is “inactive”.

In data set [1], `Fc1ccc(OCCOc2c(-c3ccccc3)nc3ccc(Cl)cn23)cc1` yielded a half-maximal inhibitory concentration (IC50) of 40 nM. Moreover, in data set [2], the MIC80 is under 1 µM. Also, in data set [3], the inhibition result is “Active”. In addition, the inhibition result in data set [4] is “inactive”.

Turning to `Cc1ccc2nc(-c3ccc(F)cc3)c(OCCCOc3ccc(C)nc3)n2c1`, the IC50 in data set [1] is under 20 nM. This molecule also yielded an MIC80 in data set [2] of under 0.8 µM.

`Cc1ccc2nc(-c3ccc(F)cc3)c(OCCCOc3cncnc3)n2c1` yielded an IC50 in [1] of 5600 nM. In addition, the MIC80 in [2] was 6.9 µM (≈ 2.61 µg/mL). Further, in data set [3], the inhibition entry is “Active”. Besides, in [4], the inhibition result is “inactive”.

Molecule `N#Cc1ccc2nc(-c3ccccc3)c(OCCCOc3ccccc3)n2c1` came in with a concentration for half-maximal inhibition (IC50) in data set [1] of over 100000 nM. For the same molecule, in [2], the MIC80 was over 250 µM.

`COc1nc2ccc(Br)cc2cc1[C@@H](c1ccccc1)[C@@](O)(CCN(C)C)c1cccc2ccccc12`: the Ratio IC50 in data set [5] was 1.5; in data set [6], 2. Further, the inhibition entry in [3] and in data set [4] was “inactive” in each case.

Turning to `c1ccc(OCCCOc2c(-c3ccccc3)nc3ccccn23)cc1`, in [1], half-maximal inhibition (IC50) required 130 nM. This molecule also gave an MIC80 in data set [2] of 1.6 µM (≈ 0.551 µg/mL).

Consider `N#Cc1ccc(-c2c(NCc3ccccn3)c(=O)c2=O)cc1`, for which the IC50 in data set [1] came out at 66600 nM. In data set [2], this molecule gave an MIC80 of 100 µM (≈ 28.9 µg/mL).

In data set [1], `Cc1ccc2nc(-c3ccc(F)cc3)c(OCCCOc3ccc(C)nc3C)n2c1` came in with an IC50 of 90 nM. In data set [2], this molecule registered an MIC80 of 6.3 µM (≈ 2.55 µg/mL).

As a reminder, the logD is the decadic logarithm of the distribution of all forms, ionised or not, between an organic phase and buffer at a given pH. `Clc1ccc2nc(-c3ccccc3)c(OCCN3CCOCC3)n2c1` returned a half-inhibitory concentration (IC50) in data set [1] of 36100 nM. Moreover, the MIC80 in data set [2] is over 200 µM. Besides, the Selectivity ratio in [7] and in data set [8] was 0.5 in each case. The pH-dependent lipophilicity (logD) in data set [9] was found to be 3.3.

Usually MBC stands for the smallest concentration meeting the test's criterion for killing. The low end stands for greater bactericidal potency, the high end for weaker bactericidal potency. `Clc1ccc2nc(-c3ccccc3)c(OCCCOc3ccccc3)n2c1` displayed a 50% inhibitory concentration (IC50) in data set [1] of under 20 nM. Also, the MIC80 in data set [2] is under 0.5 µM. In addition, in data set [10], the minimum bactericidal concentration (MBC) is over 100 µM.

In data set [2], `NNC(=O)c1ccncc1` [ISONIAZID] registered an MIC80 of 0.02 µM (≈ 0.00274 µg/mL).

On to `Cc1ccc2nc(-c3ccc(F)cc3)c(OCCNC(=O)c3ccc(C)nc3)n2c1`, for which, in [1], the half-maximal inhibitory concentration (IC50) was 7200 nM. In data set [2], this molecule had an MIC80 of over 200 µM.

Consider `Cc1ccc2nc(-c3ccc(F)cc3)c(OCCCNc3ccc(F)c(C)n3)n2c1`, for which the IC50 in data set [1] was 60 nM. For the same molecule, in [2], the MIC80 was under 0.5 µM. Also, the MBC in [10] was over 100 µM.

`Cc1ccc2nc(-c3ccc(F)cc3)c(OCCNS(=O)(=O)c3ccc(F)c(Cl)c3)n2c1` returned a 50% inhibitory concentration (IC50) in data set [1] of 400 nM. The molecule also yielded an MIC80 in [2] of 3.1 µM (≈ 1.48 µg/mL).

In [1], `Cc1ccc2nc(-c3ccc(F)cc3)c(OCCCOc3cccnc3)n2c1` registered an IC50 of 160 nM. Moreover, the MIC80 in [2] is under 0.9 µM.

On to `Cc1ccc2nc(-c3ccc(F)cc3)c(OCCCNc3ccc(F)c(C)c3)n2c1`, for which, in data set [1], the IC50 is 5 nM. In [2], the MIC80 turned out to be 0.03 µM (≈ 0.0122 µg/mL). In addition, in the data set with Plasma [11], the Drug uptake entry was “Active”. In data set [10], the minimal bactericidal concentration (MBC) was over 100 µM.

Consider `O=c1c(NCc2ccccn2)c(-c2ccc(N3CCOCC3)cc2)c1=O`, for which, in [1], the concentration for half-maximal inhibition (IC50) came to 30 nM. This molecule also came in with an MIC80 in [2] of 0.5 to 0.8 µM (≈ 0.175 to 0.28 µg/mL). Also, the “growth inhibition (GI)” value in [12] is “Active”. Moreover, the Ratio in the data set with Plasma [13] is 300. In addition, the Time in the data set on Mus musculus came to 15 h.

`COc1ncc(NCCCOc2c(-c3ccc(F)cc3)nc3ccc(C)cn23)cc1C` displayed an IC50 in data set [1] of 80 nM. The MIC80 in data set [2] was under 0.8 µM.

These data come from ChEMBL document CHEMBL4052589, “Discovery of Imidazo[1,2-a]pyridine Ethers and Squaramides as Selective and Potent Inhibitors of Mycobacterial Adenosine Triphosphate (ATP) Synthesis” (J Med Chem, 2017).
